{
  "source": "ChEMBL document CHEMBL2062417",
  "about": "“Biotinylated quercetin as an intrinsic photoaffinity proteomics probe for the identification of quercetin target proteins” (Bioorg Med Chem, 2011)",
  "key": {"[1]": {"biological_target": "Calcium/calmodulin-dependent protein kinase type II subunit beta (Homo sapiens, UniProt Q13554)", "sequence (Q13554 whole entry)": "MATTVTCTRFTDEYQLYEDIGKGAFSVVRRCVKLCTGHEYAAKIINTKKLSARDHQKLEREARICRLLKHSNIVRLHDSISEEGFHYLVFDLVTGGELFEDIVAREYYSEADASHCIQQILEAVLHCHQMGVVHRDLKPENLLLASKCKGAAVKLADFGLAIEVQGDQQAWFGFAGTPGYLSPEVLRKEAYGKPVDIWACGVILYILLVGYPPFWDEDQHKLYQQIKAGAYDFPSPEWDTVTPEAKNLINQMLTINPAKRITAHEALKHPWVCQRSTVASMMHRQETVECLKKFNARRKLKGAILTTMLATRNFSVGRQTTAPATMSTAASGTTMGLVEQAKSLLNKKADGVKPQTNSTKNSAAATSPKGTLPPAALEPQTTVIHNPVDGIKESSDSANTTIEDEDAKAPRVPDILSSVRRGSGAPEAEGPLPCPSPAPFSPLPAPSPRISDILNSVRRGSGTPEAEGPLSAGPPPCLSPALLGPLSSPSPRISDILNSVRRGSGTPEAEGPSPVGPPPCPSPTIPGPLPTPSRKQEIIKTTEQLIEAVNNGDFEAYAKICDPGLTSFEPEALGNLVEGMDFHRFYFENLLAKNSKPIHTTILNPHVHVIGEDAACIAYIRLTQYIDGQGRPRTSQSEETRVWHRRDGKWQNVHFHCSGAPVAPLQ", "experiment": "Inhibition of CAMK2 using autocamtide-2 as substrate after 30 mins by PKLight assay"}, "[2]": {"test_system": "Jurkat", "experiment": "Inhibition of heat shock-induced HSP70 expression in human Jurkat cells at 145 uM treated 2 hrs before beat shock challenge measured after 8 hrs by Western blotting", "assay_type": "functional, cell-based", "procedure,_shortened": "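Jurkat cells (low basal HSP70) got 145 μM compound or DMSO vehicle for 2 h, then a 30 min 43 °C heat shock and 8 h recovery at 37 °C. HSP70 and actin were read by Western blot. Controls were unheated cells and heated cells with no additive.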"}, "[3]": {"biological_target": "T1, Ubiquitin-like modifier-activating enzyme 1 (Homo sapiens) (UniProt P22314)", "T1 sequence (whole entry)": "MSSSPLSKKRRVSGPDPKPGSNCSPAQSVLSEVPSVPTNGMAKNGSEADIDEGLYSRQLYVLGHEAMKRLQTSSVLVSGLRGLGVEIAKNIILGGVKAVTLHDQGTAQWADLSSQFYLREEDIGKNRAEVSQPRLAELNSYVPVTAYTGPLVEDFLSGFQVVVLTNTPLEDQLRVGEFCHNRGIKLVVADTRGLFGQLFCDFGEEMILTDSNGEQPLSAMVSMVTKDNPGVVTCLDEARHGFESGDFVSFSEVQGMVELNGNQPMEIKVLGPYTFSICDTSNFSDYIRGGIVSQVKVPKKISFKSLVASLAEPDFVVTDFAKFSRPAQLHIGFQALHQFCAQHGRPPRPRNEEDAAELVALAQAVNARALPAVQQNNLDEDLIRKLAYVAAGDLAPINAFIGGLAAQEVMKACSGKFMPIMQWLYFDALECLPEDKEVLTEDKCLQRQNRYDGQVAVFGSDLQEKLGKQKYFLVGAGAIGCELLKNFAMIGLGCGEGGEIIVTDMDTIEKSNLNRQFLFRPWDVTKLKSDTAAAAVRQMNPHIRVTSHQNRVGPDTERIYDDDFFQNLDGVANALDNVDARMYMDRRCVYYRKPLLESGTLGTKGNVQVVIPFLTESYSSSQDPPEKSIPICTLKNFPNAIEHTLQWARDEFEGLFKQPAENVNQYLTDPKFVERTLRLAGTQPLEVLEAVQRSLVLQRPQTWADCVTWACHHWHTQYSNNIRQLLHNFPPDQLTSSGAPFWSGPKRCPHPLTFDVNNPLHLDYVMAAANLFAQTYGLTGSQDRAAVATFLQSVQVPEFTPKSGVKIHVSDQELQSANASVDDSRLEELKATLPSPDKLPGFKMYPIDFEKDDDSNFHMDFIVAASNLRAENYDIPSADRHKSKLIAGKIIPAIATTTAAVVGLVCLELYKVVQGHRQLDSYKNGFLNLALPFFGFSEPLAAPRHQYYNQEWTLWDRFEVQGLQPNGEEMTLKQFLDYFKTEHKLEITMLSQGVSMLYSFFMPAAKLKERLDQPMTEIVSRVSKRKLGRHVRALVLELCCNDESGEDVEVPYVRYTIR", "experiment": "Binding affinity to UBA1 in human Jurkat cells at 150 uM followed by UV irradiation for 30 mins with Wood's glass filtered medium pressure mercury arc light prior to cell lysis measured after denaturing wash by LC-MS/MS based pull down assay", "procedure,_shortened": "(§1)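 Silver-stained bands from cells irradiated before lysis were excised, destained, reduced with 10 mM DTT, alkylated with 50 mM iodoacetamide and digested with trypsin overnight. Peptides were extracted in 1% TFA/50% acetonitrile. Nano-C18 LC used a 2–50% acetonitrile gradient with 0.1% formic acid over 50 min at 260 nL/min, followed by MS/MS identification.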"}, "[4]": {"biological_target": "T2, Splicing factor 3B subunit 3 (Homo sapiens) (UniProt Q15393)", "T2 sequence (whole entry)": "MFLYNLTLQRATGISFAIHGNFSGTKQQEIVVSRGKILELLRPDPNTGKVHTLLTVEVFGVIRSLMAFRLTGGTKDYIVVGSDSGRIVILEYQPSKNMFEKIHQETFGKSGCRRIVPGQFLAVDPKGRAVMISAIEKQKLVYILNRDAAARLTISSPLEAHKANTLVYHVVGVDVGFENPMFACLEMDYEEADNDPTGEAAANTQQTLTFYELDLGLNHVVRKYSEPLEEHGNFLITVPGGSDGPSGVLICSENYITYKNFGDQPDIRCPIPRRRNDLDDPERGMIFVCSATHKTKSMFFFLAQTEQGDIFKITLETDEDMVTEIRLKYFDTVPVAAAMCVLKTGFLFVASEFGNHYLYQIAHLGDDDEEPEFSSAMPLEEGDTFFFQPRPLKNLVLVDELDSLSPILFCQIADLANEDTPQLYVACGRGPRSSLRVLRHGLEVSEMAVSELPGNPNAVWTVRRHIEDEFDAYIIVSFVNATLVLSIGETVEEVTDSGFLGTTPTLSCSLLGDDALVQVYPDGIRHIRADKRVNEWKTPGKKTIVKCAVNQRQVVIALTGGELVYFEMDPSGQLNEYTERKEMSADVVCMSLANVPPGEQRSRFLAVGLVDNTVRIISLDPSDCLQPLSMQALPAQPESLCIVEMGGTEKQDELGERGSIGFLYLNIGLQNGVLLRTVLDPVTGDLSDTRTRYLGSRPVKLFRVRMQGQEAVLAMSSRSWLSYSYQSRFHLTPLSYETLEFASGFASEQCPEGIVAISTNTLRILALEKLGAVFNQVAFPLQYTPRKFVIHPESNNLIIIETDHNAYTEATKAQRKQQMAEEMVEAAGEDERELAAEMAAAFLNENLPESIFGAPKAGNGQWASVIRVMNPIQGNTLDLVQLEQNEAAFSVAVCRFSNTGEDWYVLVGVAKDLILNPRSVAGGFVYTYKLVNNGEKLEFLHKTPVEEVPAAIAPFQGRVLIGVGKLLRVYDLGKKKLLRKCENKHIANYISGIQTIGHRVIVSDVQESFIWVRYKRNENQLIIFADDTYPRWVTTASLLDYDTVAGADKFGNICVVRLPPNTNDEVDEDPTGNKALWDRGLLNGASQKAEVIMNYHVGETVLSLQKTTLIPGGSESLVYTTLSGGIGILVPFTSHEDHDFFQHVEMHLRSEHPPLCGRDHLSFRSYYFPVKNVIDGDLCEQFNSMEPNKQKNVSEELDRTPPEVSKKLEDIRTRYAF", "experiment": "Binding affinity to SF3B3 in human Jurkat cells at 150 uM followed by UV irradiation for 30 mins with Wood's glass filtered medium pressure mercury arc light prior to cell lysis measured after denaturing wash by LC-MS/MS based pull down assay", "procedure,_shortened": "as §1"}, "[5]": {"biological_target": "RuvB-like 2 (Homo sapiens) (UniProt Q9Y230)", "sequence (Q9Y230 whole entry)": "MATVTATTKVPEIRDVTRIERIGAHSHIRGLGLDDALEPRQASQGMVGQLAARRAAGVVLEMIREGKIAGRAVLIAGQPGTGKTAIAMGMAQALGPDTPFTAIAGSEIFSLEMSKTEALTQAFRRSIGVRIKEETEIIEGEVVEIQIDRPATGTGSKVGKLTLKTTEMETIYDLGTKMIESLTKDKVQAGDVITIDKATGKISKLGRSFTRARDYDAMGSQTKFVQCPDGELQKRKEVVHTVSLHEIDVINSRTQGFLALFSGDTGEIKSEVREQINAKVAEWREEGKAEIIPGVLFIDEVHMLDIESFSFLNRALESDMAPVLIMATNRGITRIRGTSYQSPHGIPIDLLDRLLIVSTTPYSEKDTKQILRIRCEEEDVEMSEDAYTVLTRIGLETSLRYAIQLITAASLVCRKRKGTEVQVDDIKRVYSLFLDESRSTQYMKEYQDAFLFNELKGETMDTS", "experiment": "Binding affinity to RUVBL2 in human Jurkat cells at 150 uM followed by UV irradiation for 30 mins with Wood's glass filtered medium pressure mercury arc light prior to cell lysis measured after denaturing wash by LC-MS/MS based pull down assay", "procedure,_shortened": "as §1"}},
  "note": "The source made the active and inactive calls. No cut-off for these calls is given here.",
  "data": [
    {"smiles": "O=C(CCCC[C@@H]1SC[C@@H]2NC(=O)N[C@@H]21)NCCOCCOCCNC(=O)COc1cc(O)c2c(=O)c(O)c(-c3ccc(O)c(O)c3)oc2c1", "values": [
      {"measurement": "IC50", "setting": "[1]", "value": 25.9, "unit": "µM"},
      {"measurement": "inhibition", "setting": "[2]", "value": "Active"},
      {"measurement": "Activity", "setting": "[3]", "value": "Active"},
      {"measurement": "Activity", "setting": "[4]", "value": "Active"},
      {"measurement": "Activity", "setting": "[5]", "value": "Active"}
    ]}
  ]
}
